From PubChem
T cruzi intra: inhibitors of intracellular Trypanosoma cruzi, primary screen, cell-based, plate reader, single point, set 2; 22,000 compounds, 4.9% hits; activity score (inhibition), % at 5.01 µM; intracellular Trypanosoma cruzi in host cells; in the data active = activity score above about 55%;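 note: parasites and compound incubated about four days before reading; 0% = median of neutral control wells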
YB-1 expression: inhibitors of YB-1 gene expression, primary screen, cell-based, fluorescence; U2OS, qRT-PCR YB-1 vs CDIP delta delta Cp, 16 h; hits give high values; zero = DMSO, each unit about twofold; delta delta Cp (YB-1 minus CDIP) (concentration not given with the values); 30,000 compounds, 0.37% hits; AID 434959, 2010;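 active = delta delta Cp rounded down to an integer at or above 3, about 3 SD of DMSO wells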;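 note: higher means less YB-1 transcript or more CDIP transcript relative to DMSO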
INS-1E rescue: protection of INS-1E cells from cytokine death, primary screen, ATP luminescence, single point; INS-1E cytokine-induced death, 48 h; normalised: neutral wells 0, positive control 100; AID 488910, 2010; 20,000 compounds, 0.1% hits; protection from cytokine-induced ATP loss, % at 10 µM;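 active = mean replicate protection from cytokine-induced ATP loss at least 50% and at least 75% of replicates each reaching 50%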
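Assay system: INS-1E rat insulinoma cells. Amount: 8000 cells per well. Medium: phenol-red-free RPMI with 5% fetal bovine serum. Reagent: IL-1β, TNF-α and IFN-γ cytokine mix. Doses: one compound concentration, pin transfer. Schedule: 48 h co-treatment, 10 min post-lysis read. Detection: CellTiter-Glo luminescence measuring cellular ATP.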
Starred values were filed as active, the others as inactive. The sample as a whole holds a higher share of hits than the screen did.

C[C@@H]1CN([C@@H](C)CO)C(=O)c2cccc(NC(=O)c3nc4ccccc4s3)c2O[C@H]1CN(C)S(C)(=O)=O was read as T cruzi intra 9.0, YB-1 expression 0.563 and INS-1E rescue 4.4.
C[C@H]1CN([C@@H](C)CO)C(=O)Cc2cc(NS(=O)(=O)c3cn(C)cn3)ccc2O[C@H]1CN(C)Cc1ccc(Cl)c(Cl)c1 was read as T cruzi intra -15.1, YB-1 expression 0.125 and INS-1E rescue 0.7.
`COc1ccc(S(=O)(=O)Nc2ccc3c(c2)CC(=O)N([C@H](C)CO)C[C@@H](C)[C@H](CN(C)S(=O)(=O)c2ccc(Cl)cc2)O3)cc1` gave T cruzi intra -7.9, YB-1 expression -0.185 and INS-1E rescue -1.1.
`Cc1ccc(S(=O)(=O)Nc2ccc3c(c2)CC(=O)N([C@H](C)CO)C[C@@H](C)[C@@H](CN(C)S(=O)(=O)c2ccc(C)cc2)O3)cc1` gave T cruzi intra 78.3*, YB-1 expression 0.216 and INS-1E rescue -7.4.
For C[C@H]1CN([C@@H](C)CO)C(=O)Cc2cc(NS(=O)(=O)c3ccc(Cl)cc3)ccc2O[C@@H]1CN(C)Cc1ccncc1 the results were T cruzi intra -26.7, YB-1 expression -0.429 and INS-1E rescue 13.7.
`COc1ccc(CN(C)C[C@H]2Oc3ccc(NS(=O)(=O)c4ccc(F)cc4)cc3CC(=O)N([C@@H](C)CO)C[C@H]2C)cc1` gave T cruzi intra 44.1, YB-1 expression 0.244 and INS-1E rescue -9.3.
CCc1nc(-c2ccc(OC)cc2)cc2cc(OC)c(OC)cc12 was read as YB-1 expression -0.479.
For Cc1ccc(S(=O)(=O)Nc2ccc3c(c2)CC(=O)N([C@H](C)CO)C[C@@H](C)[C@H](CN(C)S(=O)(=O)c2ccc(Cl)cc2)O3)cc1 the results were T cruzi intra -11.7, YB-1 expression -0.0751 and INS-1E rescue 4.8.
For C[C@H](CO)N1C[C@H](C)[C@H](CN(C)S(=O)(=O)c2cccc(F)c2)Oc2ncc(-c3cccc(C(F)(F)F)c3)cc2C1=O the results were T cruzi intra 59.5* and YB-1 expression 0.0743.
For CC(C)NC(=O)Nc1ccc2c(c1)CC(=O)N([C@@H](C)CO)C[C@H](C)[C@@H](CN(C)S(=O)(=O)c1ccccc1)O2 the results were T cruzi intra -9.0, YB-1 expression 0.119 and INS-1E rescue 9.1.
C[C@@H]1CN([C@@H](C)CO)C(=O)c2cc(NC(=O)Nc3ccc(C(F)(F)F)cc3)ccc2O[C@@H]1CN(C)CC1CCCCC1 was read as T cruzi intra 70.5*, YB-1 expression -0.251 and INS-1E rescue -60.4.
For C[C@@H]1CN([C@H](C)CO)C(=O)c2cccc(NC(=O)Nc3ccc(C(F)(F)F)cc3)c2O[C@@H]1CN(C)Cc1ccc(-c2ccccc2)cc1 the results were T cruzi intra 34.0, YB-1 expression -0.233 and INS-1E rescue -59.3.
Screening C[C@@H]1CCCCO[C@H](CN(C)Cc2ccc(C(=O)O)cc2)[C@@H](C)CN([C@H](C)CO)C(=O)c2cc(NC(=O)Nc3cccc4ccccc34)ccc2O1 returned T cruzi intra 0.4, YB-1 expression -0.869 and INS-1E rescue -2.1.
Screening COc1ccc(S(=O)(=O)N(C)C[C@H]2Oc3c(NC(=O)c4nc5ccccc5s4)cccc3C(=O)N([C@@H](C)CO)C[C@@H]2C)cc1 returned T cruzi intra 62.8*, YB-1 expression -0.314 and INS-1E rescue -11.2.
`C[C@@H]1CN([C@@H](C)CO)C(=O)Cc2cc(NC(=O)C3CC3)ccc2O[C@@H]1CN(C)Cc1ccc(C(F)(F)F)cc1` gave T cruzi intra -12.9, YB-1 expression 0.0698 and INS-1E rescue -4.1.
C[C@@H]1CN([C@H](C)CO)C(=O)Cc2cc(NS(=O)(=O)c3ccc(F)cc3)ccc2O[C@H]1CN(C)Cc1ccc(Cl)c(Cl)c1 was read as T cruzi intra 77.0*, YB-1 expression -0.0763 and INS-1E rescue -25.0.
For C[C@H](CO)N1C[C@H](C)[C@H](CN(C)C(=O)Nc2ccc(C(F)(F)F)cc2)Oc2c(NC(=O)Nc3ccc(F)cc3)cccc2C1=O the results were T cruzi intra 10.8, YB-1 expression -0.266 and INS-1E rescue -73.6.
COc1ccc(S(=O)(=O)N(C)C[C@H]2Oc3ccc(NS(=O)(=O)c4ccccc4)cc3CC(=O)N([C@H](C)CO)C[C@H]2C)cc1 was read as T cruzi intra 33.9, YB-1 expression -0.268 and INS-1E rescue -20.6.
Screening Cc1noc(C)c1NC(=O)N(C)C[C@@H]1Oc2ccc(NS(=O)(=O)c3ccc(Cl)cc3)cc2C(=O)N([C@@H](C)CO)C[C@@H]1C returned T cruzi intra -24.3, YB-1 expression -0.417 and INS-1E rescue 3.3.
For CCCCc1c(C)nc(-c2ccc(Cl)cc2)[nH]c1=O the results were YB-1 expression -0.13.
Screening C[C@@H]1CN([C@@H](C)CO)C(=O)c2cccc(NC(=O)Nc3ccc4c(c3)OCO4)c2O[C@@H]1CN(C)Cc1ccc(Oc2ccccc2)cc1 returned T cruzi intra 73.1*, YB-1 expression 0.381 and INS-1E rescue -31.0.
`O=C(SCc1cccs1)c1csc(C2COc3ccccc3O2)n1` (stereo not given) gave YB-1 expression -0.282.
`CNC[C@H]1Oc2c(NC(=O)c3cc(C)nn3C)cccc2C(=O)N([C@@H](C)CO)C[C@@H]1C` gave T cruzi intra -13.7, YB-1 expression -0.112 and INS-1E rescue 4.2.
Screening C[C@@H]1CN([C@H](C)CO)C(=O)Cc2cc(NC(=O)Cc3ccccc3)ccc2O[C@H]1CN(C)S(=O)(=O)c1ccc(Cl)cc1 returned T cruzi intra -12.0, YB-1 expression -0.0564 and INS-1E rescue -4.5.
C[C@@H]1CN([C@H](C)CO)C(=O)c2cccc(NS(=O)(=O)c3cccs3)c2O[C@@H]1CN(C)Cc1ccc(C(=O)Nc2ccccc2N)cc1 was read as T cruzi intra 33.2, YB-1 expression -0.125 and INS-1E rescue 26.2.
For C[C@H]1CN([C@@H](C)CO)C(=O)c2cccc(NS(=O)(=O)c3ccccc3)c2O[C@H]1CN(C)S(=O)(=O)c1cn(C)cn1 the results were T cruzi intra -10.3, YB-1 expression -0.456 and INS-1E rescue 9.7.
Screening COc1ccc(S(=O)(=O)Nc2ccc3c(c2)CC(=O)N([C@H](C)CO)C[C@@H](C)[C@@H](CN(C)S(=O)(=O)c2ccc(OC)cc2)O3)cc1 returned T cruzi intra 67.0*, YB-1 expression -0.0227 and INS-1E rescue 7.6.
`O=C(ON1C(=O)c2ccccc2C1=O)c1ccco1` gave YB-1 expression 0.0115.
Screening C[C@@H]1CN([C@H](C)CO)C(=O)Cc2cc(NS(=O)(=O)c3ccc(Cl)cc3)ccc2O[C@@H]1CN(C)S(=O)(=O)c1ccc(F)cc1 returned T cruzi intra 66.9*, YB-1 expression -0.369 and INS-1E rescue 3.0.
